ChEMBL document CHEMBL1144710, “epigenetic multiple ligands: mixed histone/protein methyltransferase, acetyltransferase, and class III deacetylase (sirtuin) inhibitors” (J Med Chem, 2008)
Active and inactive are the calls of the source. Unless noted, the calls are words filed in the database; no cut-off is given here.

Assays:
[1] = test system: U-937; assay: Inhibition of histone H3R17 methylation in human U937 cells at 50 uM after 24 hrs; type: functional, cell-based
Method in brief: (§1)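 U937 cells treated at 50 µM for 24 h. Histones extracted with Triton buffer, then 0.2 M HCl overnight at 4 °C. 3–10 µg run on 15% SDS-PAGE and immunoblotted with anti-monomethyl-H3K4, monomethyl-H4R3 or dimethyl-H3R17 (1:500, overnight 4 °C), ECL detection. Loading controls: total H4 (H3K4), Ponceau Red (Arg marks).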

[2] = test system: U-937; assay: Inhibition of histone H4R3 methylation in human U937 cells at 50 uM after 24 hrs; type: functional, cell-based; method in brief: as §1
[3] = test system: U-937; assay: Inhibition of histone H3K4 methylation in human U937 cells at 50 uM after 24 hrs; type: functional, cell-based; method in brief: as §1
[4] = target: RmtA (Emericella nidulans) (UniProt Q5VLE3); assay: Inhibition of Aspergillus nidulans RmtA at 90 uM
RmtA (Emericella nidulans), sequence (Q5VLE3 as listed by the source): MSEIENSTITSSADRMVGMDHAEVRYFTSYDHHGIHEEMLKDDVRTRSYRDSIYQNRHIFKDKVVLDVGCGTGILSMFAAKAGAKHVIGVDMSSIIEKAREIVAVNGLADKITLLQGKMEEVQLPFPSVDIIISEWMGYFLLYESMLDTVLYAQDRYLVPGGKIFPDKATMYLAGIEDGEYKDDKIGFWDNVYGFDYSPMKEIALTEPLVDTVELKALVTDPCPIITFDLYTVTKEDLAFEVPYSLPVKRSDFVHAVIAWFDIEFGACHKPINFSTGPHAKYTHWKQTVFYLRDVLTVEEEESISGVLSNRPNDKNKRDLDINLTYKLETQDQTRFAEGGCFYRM

[5] = target: T1, Histone-arginine methyltransferase CARM1 (Homo sapiens) (UniProt Q86X55); assay: Inhibition of human recombinant CARM1 assessed as poly(A) binding protein 1 methylation at 100 uM
T1 sequence (whole entry): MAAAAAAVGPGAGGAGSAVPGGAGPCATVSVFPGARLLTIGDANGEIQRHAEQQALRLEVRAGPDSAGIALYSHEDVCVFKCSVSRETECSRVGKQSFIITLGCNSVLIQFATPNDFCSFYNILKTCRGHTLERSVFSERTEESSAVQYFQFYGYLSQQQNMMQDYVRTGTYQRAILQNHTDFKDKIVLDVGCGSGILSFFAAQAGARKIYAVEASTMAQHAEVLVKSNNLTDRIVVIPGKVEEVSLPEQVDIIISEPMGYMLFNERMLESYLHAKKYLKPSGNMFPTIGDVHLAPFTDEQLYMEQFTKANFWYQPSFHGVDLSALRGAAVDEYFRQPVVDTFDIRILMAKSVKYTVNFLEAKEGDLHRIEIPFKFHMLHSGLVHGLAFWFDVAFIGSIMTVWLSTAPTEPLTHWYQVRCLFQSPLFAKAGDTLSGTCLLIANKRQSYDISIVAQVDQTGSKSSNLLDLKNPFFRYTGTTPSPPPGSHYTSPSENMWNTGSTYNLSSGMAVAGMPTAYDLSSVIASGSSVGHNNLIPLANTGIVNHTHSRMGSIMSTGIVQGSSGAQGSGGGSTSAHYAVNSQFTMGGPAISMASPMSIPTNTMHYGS
Method in brief: (§2)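 Recombinant enzymes (0.2 µg) with substrate (0.5 µg: Npl3p for PRMT1, PABP1 for CARM1, histone H3 for SET7), 0.5 µM [3H]AdoMet and 100 µM compound in PBS pH 7.4 with 3.3% v/v DMSO, 90 min at 30 °C. Products separated by 10% SDS-PAGE, transferred to PVDF, detected by fluorography on film overnight.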

[6] = target: T2, Histone-lysine N-methyltransferase SETD7 (Homo sapiens) (UniProt Q8WTS6); assay: Inhibition of human recombinant SET7 assessed as histone H3 protein methylation at 100 uM; method in brief: as §2
T2 sequence (whole entry): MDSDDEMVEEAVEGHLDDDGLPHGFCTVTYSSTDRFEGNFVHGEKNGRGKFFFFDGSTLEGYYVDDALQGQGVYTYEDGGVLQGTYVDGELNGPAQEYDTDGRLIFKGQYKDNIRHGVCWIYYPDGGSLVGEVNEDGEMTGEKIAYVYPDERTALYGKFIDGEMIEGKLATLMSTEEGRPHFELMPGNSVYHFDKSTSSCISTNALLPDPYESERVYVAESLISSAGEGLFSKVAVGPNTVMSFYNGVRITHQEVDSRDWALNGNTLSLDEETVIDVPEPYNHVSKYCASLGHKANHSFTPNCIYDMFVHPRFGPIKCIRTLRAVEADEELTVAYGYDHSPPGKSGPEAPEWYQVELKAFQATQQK

[7] = target: RmtA (Emericella nidulans) (UniProt Q5VLE3); assay: Inhibition of Aspergillus nidulans RmtA at 88.5 uM
Method in brief: (§3)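 Enzyme was GST-RmtA fusion expressed in E. coli BL21 and glutathione-affinity purified (500 ng), preincubated with compound for 15 min at room temperature. Then 20 µg chicken erythrocyte core histones and 0.55 µCi [3H]AdoMet were added, 30 min at 30 °C. Stopped with 25% TCA, filtered, counted by liquid scintillation.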

[8] = target: Protein arginine N-methyltransferase 1 (Homo sapiens) (UniProt Q99873); assay: Inhibition of human recombinant PRMT1 assessed as nuclear ribonucleoprotein Npl3p methylation at 100 uM; method in brief: as §2
Protein arginine N-methyltransferase 1 (Homo sapiens), sequence (Q99873 whole entry, looked up): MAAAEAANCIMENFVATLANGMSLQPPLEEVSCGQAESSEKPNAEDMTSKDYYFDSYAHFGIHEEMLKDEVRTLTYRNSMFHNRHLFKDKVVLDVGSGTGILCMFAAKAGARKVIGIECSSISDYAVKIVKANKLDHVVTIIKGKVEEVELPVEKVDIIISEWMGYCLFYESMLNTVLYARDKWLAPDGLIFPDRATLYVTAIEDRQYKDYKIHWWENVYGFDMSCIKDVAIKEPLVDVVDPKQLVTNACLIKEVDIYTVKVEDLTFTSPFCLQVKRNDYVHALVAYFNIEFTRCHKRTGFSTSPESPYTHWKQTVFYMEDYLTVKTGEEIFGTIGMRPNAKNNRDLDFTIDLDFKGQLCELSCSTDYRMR

[9] = target: RmtA (Emericella nidulans, UniProt Q5VLE3); assay: Inhibition of Aspergillus nidulans RmtA; method in brief: as §3
RmtA, sequence (Q5VLE3 whole entry): as the sequence (Q5VLE3 as listed by the source) above

[10] = test system: U-937; assay: Inhibition of human p300/CBP in U937 cells at 50 uM assessed as histone H3 acetylation; type: cell-based
Method in brief: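 Source was U937 nuclear extract (10 µg per assay) as p300/CBP HAT, with histone H3 substrate and compound at 50 µM or DMSO control for 90 min. Acetyl-H3 detected by indirect ELISA, quantified against acetylated H3 peptide standard curves, […].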

[11] = target: T3, NAD-dependent protein deacetylase sirtuin-2 (Homo sapiens) (UniProt Q8IXJ6); assay: Inhibition of human SIRT2 at 25 uM
T3 sequence (whole entry): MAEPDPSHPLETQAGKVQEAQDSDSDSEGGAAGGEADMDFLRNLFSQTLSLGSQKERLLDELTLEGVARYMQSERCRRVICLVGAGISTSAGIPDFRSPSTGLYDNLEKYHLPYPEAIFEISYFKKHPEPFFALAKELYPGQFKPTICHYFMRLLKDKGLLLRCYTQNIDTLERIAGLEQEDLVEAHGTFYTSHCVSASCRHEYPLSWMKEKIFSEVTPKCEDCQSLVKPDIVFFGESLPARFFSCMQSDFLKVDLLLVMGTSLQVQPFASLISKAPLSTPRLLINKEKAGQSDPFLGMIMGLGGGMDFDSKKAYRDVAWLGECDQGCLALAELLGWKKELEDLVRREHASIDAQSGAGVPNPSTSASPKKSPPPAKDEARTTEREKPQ
Method in brief: (§4)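 Fluorescent two-stage assay. SIRT1 (1 U/well) or SIRT2 (5 U/well) with Fluor de Lys-SIRT1/2 substrate, NAD+ and compound at 25 µM, 37 °C for 2 h. Developer II containing nicotinamide then stopped the reaction and generated signal, read at ex 360/em 460 nm.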

[12] = target: T4, NAD-dependent protein deacetylase sirtuin-1 (Homo sapiens) (UniProt Q96EB6); assay: Inhibition of human SIRT1 at 25 uM; method in brief: as §4
T4 sequence (whole entry): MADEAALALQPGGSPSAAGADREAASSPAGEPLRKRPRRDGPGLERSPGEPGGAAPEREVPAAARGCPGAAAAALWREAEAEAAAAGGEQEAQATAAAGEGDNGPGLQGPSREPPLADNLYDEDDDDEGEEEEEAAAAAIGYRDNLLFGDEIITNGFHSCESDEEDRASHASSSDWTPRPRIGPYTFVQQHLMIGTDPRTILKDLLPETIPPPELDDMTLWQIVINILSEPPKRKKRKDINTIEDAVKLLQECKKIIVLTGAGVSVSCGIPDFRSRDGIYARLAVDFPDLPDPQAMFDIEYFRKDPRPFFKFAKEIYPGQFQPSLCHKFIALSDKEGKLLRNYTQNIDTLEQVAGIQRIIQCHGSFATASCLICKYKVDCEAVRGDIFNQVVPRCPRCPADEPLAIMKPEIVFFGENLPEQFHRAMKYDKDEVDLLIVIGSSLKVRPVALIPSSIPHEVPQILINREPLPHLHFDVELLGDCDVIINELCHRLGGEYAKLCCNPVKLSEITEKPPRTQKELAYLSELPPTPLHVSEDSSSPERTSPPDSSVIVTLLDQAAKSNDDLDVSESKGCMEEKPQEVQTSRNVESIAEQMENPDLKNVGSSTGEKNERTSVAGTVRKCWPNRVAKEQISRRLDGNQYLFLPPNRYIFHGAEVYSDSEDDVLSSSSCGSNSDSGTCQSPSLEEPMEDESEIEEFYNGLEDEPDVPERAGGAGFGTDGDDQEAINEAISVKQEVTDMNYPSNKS

[13] = test system: U-937; assay: Induction of apoptosis in human U937 cells at 25 uM after 30 hrs; type: functional
Method in brief: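 Apoptosis read as caspase 3 activation by FACS, in U937 cells (RPMI, 10% fetal calf serum, 200000 cells/mL) exposed to 25 µM for 30 h.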

[14] = target: Protein arginine N-methyltransferase 1 (Homo sapiens) (UniProt Q99873); assay: Inhibition of human recombinant PRMT1 assessed as histone H4 methylation at 50 uM
[15] = test system: U-937; assay: Induction of granulocytic differentiation in human U937 cells assessed as CD11c expression at 1 uM after 30 hrs; type: functional
Method in brief: (§5)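 U937 cells treated for 30 h, then stained with PE-conjugated CD11c (PE mouse IgG1 as control) for 30 min at 4 °C in the dark and resuspended in PBS with PI (0.25 µg/mL). Read-out is percent CD11c-positive/PI-negative cells, with dead PI-positive cells excluded. Coloured compounds limited the top dose to 5 µM or lower.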

[16] = test system: U-937; assay: Induction of cell cycle arrest in human U937 cells at 25 uM after 30 hrs; type: functional, cell-based
Method in brief: (§6)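 U937 cells in RPMI with 10% fetal calf serum, HEPES and glutamine, kept at 200000 cells/mL; treated at 25 µM for 30 h, then the distribution across cell cycle phases was analysed.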

[17] = target: RmtA (Emericella nidulans) (UniProt Q5VLE3); assay: Inhibition of Aspergillus nidulans RmtA at 91.8 uM; method in brief: as §3
[18] = test system: U-937; assay: Cell cycle arrest in human U937 cells assessed as accumulation at S/G2 phase at 25 uM after 30 hrs; type: functional, cell-based; method in brief: as §6
[19] = test system: U-937; assay: Induction of granulocytic differentiation in human U937 cells assessed as CD11c expression at 5 uM after 30 hrs; type: functional; method in brief: as §5
[20] = target: RmtA (Emericella nidulans) (UniProt Q5VLE3); assay: Inhibition of Aspergillus nidulans RmtA at 77 uM
[21] = test system: U-937; assay: Induction of granulocytic differentiation in human U937 cells assessed as CD11c expression at 0.5 uM after 30 hrs; type: functional; method in brief: as §5
[22] = test system: U-937; assay: Cell cycle arrest in human U937 cells assessed as accumulation at G2 phase at 25 uM after 30 hrs; type: functional, cell-based; method in brief: as §6
[23] = target: RmtA (Emericella nidulans) (UniProt Q5VLE3); assay: Inhibition of Aspergillus nidulans RmtA at 70.4 uM; method in brief: as §3
[24] = target: RmtA (Emericella nidulans) (UniProt Q5VLE3); assay: Inhibition of Aspergillus nidulans RmtA at 89.4 uM
[25] = target: RmtA (Emericella nidulans) (UniProt Q5VLE3); assay: Inhibition of Aspergillus nidulans RmtA at 84.6 uM; method in brief: as §3

SMILES	Activity [5]	Activity [6]	Activity [8]	IC50 [9] [µM]	inhibition [11] [%]	inhibition [12] [%]	inhibition [14] [%]	Activity [1]	Activity [2]	Activity [3]	inhibition [10] [%]	Activity [13] [%]	other results
O=C(c1cc(Br)c(O)c(Br)c1)c1cc(Br)c(O)c(Br)c1								Active	Active	Active			inhibition [4]: 0%
O=C1OC2(c3ccccc31)c1cc(Br)c(O)c(Br)c1Oc1c2cc(Br)c(O)c1Br [EOSIN]	Active	Active	Active	18	31	33	96	Active	Active		20	0.5	Activity [15]: 5.7%; Activity [16]: inactive
CC(C)(C(=O)/C=C/c1ccc(O)c(Br)c1)C(=O)/C=C/c1ccc(O)c(Br)c1								Active	Active				inhibition [17]: 0%
O=C1/C(=C/c2cc(Br)c(O)c(Br)c2)CSC/C1=C\c1cc(Br)c(O)c(Br)c1	Active	Active	Active	45	59	54	73	Active	Active	Active	69	40.7	Activity [18]: Active; Activity [19]: 9.1%
O=C(/C=C/c1cc(Br)c(O)c(Br)c1)/C=C/c1cc(Br)c(O)c(Br)c1	Active	Active		69	100	61	76	Active	Active	Active	100	1.1	Activity [21]: 77%; Activity [22]: Active; Activity [19]: 95.2%
O=C(Nc1cc(Br)c(O)c(Br)c1)c1ccc(C(=O)Nc2cc(Br)c(O)c(Br)c2)cc1								Active	Active				inhibition [23]: 0%
CN1C2CCC1/C(=C\c1ccc(O)c(Br)c1)C(=O)/C2=C/c1ccc(O)c(Br)c1								Active	Active	Active			inhibition [25]: 0%

Further lines, with some results ahead:

Activity [5]	Activity [6]	Activity [8]	IC50 [9] [µM]	inhibition [11] [%]	inhibition [12] [%]	inhibition [14] [%]	SMILES	Activity [1]	Activity [2]	Activity [3]	inhibition [10] [%]	Activity [13] [%]	other results
Active	inactive	inactive					O=C1/C(=C/c2ccc(O)c(Br)c2)CSC/C1=C\c1ccc(O)c(Br)c1	Active	Active	Active			inhibition [7]: 0%
Active	inactive	inactive					O=C1/C(=C/c2ccc(O)c(Br)c2)CN(Cc2ccccc2)C/C1=C\c1ccc(O)c(Br)c1	Active	Active	Active			inhibition [20]: 0%
Active	inactive	inactive					O=C1/C(=C/c2ccc(O)c(Br)c2)CCCC/C1=C\c1ccc(O)c(Br)c1	Active	Active	Active			inhibition [24]: 0%
Active	Active	Active	39	64	63	73	CN1C/C(=C\c2cc(Br)c(O)c(Br)c2)C(=O)/C(=C/c2cc(Br)c(O)c(Br)c2)C1	Active	Active	Active	87	1	Activity [22]: Active; Activity [19]: 53.2%
